The values below come from ChEMBL document CHEMBL1146087, “1,4-Benzodiazepines as inhibitors of respiratory syncytial virus” (J Med Chem, 2006).

A short description of data set [1]: Cmax in Sprague-Dawley rat at 20 mg/kg, po. The class given is ADME, organism-based. The arrangement: dose 20 mg/kg, route oral. To be noted: in vivo.
A short description of data set [2]: Tmax in Sprague-Dawley rat at 20 mg/kg, po. Particulars: in vivo. It counts as ADME, organism-based. Set-up: dose 20 mg/kg, route oral.
Data set [3] is described as follows: Half life in Sprague-Dawley rat at 20 mg/kg, po. It counts as ADME, organism-based. Set-up: dose 20 mg/kg, route oral. To be noted: in vivo.
Data set [4] is described as follows: Apparent oral clearance in Sprague-Dawley rat at 20 mg/kg, po. Particulars: in vivo. Set-up: dose 20 mg/kg, route oral. The class given is ADME, organism-based.
For data set [5], the system named is Rattus norvegicus. The data set is described as follows: Volume of distribution in Sprague-Dawley rat at 20 mg/kg, po. The class given is ADME, organism-based. Set-up: dose 20 mg/kg, route oral. Particulars: in vivo.
The next data set relates to HEp-2. In words: Cytotoxicity against Hep2 cell at 50 uM. Particulars: Homo sapiens. The class given is functional, cell-based. In short, it runs like this:
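Run alongside the whole-cell antiviral XTT assay, without virus, to measure compound toxicity to the cells. The read-out is XTT.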

Data set [6] concerns Respiratory syncytial virus. In words: Antiviral activity against RSV RSS in Hep2 cells by ELISA. It counts as functional, organism-based. Particulars: human respiratory syncytial virus, HEp-2. For orientation: An ELISA detects its analyte on a solid surface through an enzyme-linked reagent.
Data set [7] deals with Respiratory syncytial virus. In words: Antiviral activity against RSV Long in Hep2 cells by ELISA. The class given is functional, organism-based. Particulars: human respiratory syncytial virus, HEp-2.
For data set [8], the system named is Respiratory syncytial virus. The data set is described as follows: Antiviral activity against RSV B in Hep2 cells by ELISA. Particulars: human respiratory syncytial virus, HEp-2. It counts as functional, organism-based.
Data set [9] relates to Respiratory syncytial virus. In words: Antiviral activity against RSV RSS in Hep2 cells by plaque assay. To be noted: human respiratory syncytial virus, HEp-2. The class given is functional, organism-based.
Data set [10] concerns Respiratory syncytial virus. The data set is described as follows: Antiviral activity against RSV Long in Hep2 cells by plaque assay. It counts as functional, organism-based. Particulars: human respiratory syncytial virus, HEp-2.
Data set [11] deals with Respiratory syncytial virus. The data set is described as follows: Antiviral activity against RSV B in Hep2 cells by plaque assay. It counts as functional, organism-based. Particulars: human respiratory syncytial virus, HEp-2.
Data set [12] concerns Rattus norvegicus. In words: Volume of distribution in Sprague-Dawley rat at 2 mg/kg, po. The class given is ADME, organism-based. The arrangement: dose 2 mg/kg, route oral. To be noted: in vivo.
The nature of data set [13]: Oral bioavailability in Sprague-Dawley rat at 2 mg/kg, po. The class given is ADME, organism-based. Particulars: in vivo.
Data set [14] is described as follows: Volume of distribution in Sprague-Dawley rat at 2 mg/kg, iv. Set-up: dose 2 mg/kg, route intravenous. To be noted: in vivo, read-out: Vdss. The class given is ADME, organism-based.
Data set [15] deals with Respiratory syncytial virus. In words: Antiviral activity against RSV RSS in Hep2 cells by whole cell XTT assay. The class given is functional, organism-based. Particulars: human respiratory syncytial virus, HEp-2. The gist of the method:
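Primary whole-cell assay with XTT read-out of infected cells. Parallel cultures without virus were run to measure compound cytotoxicity. IC50 values were derived.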
In general terms: Tetrazolium dyes change colour on reduction, which living cells bring about.

In data set [16] the test system is Respiratory syncytial virus. The data set is described as follows: Antiviral activity against RSV A2 in Hep2 cells by plaque assay. It counts as functional, organism-based. Particulars: human respiratory syncytial virus, A2, HEp-2.
Data set [17] is described as follows: Cmax in Sprague-Dawley rat at 2 mg/kg, iv. It counts as ADME, organism-based. The arrangement: dose 2 mg/kg, route intravenous. Particulars: in vivo.
A short description of data set [18]: Cmax in Sprague-Dawley rat at 2 mg/kg, po. To be noted: in vivo. The class given is ADME, organism-based. The arrangement: dose 2 mg/kg, route oral.
Data set [19] is described as follows: Tmax in Sprague-Dawley rat at 2 mg/kg, iv. The class given is ADME, organism-based. To be noted: in vivo. The arrangement: dose 2 mg/kg, route intravenous.
The nature of data set [20]: Tmax in Sprague-Dawley rat at 2 mg/kg, po. To be noted: in vivo. The class given is ADME, organism-based. Set-up: dose 2 mg/kg, route oral.
Data set [21] is described as follows: Half life in Sprague-Dawley rat at 2 mg/kg, iv. It counts as ADME, organism-based. Set-up: dose 2 mg/kg, route intravenous. Particulars: in vivo.
Data set [22] is described as follows: Half life in Sprague-Dawley rat at 2 mg/kg, po. It counts as ADME, organism-based. Set-up: dose 2 mg/kg, route oral. Particulars: in vivo.
Data set [23] in a line: Cmax in Sprague-Dawley rat at 25 mg/kg, po. It counts as ADME, organism-based. To be noted: in vivo. Set-up: dose 25 mg/kg, route oral.
Data set [24] in a line: Tmax in Sprague-Dawley rat at 25 mg/kg, po. To be noted: in vivo. It counts as ADME, organism-based. Set-up: dose 25 mg/kg, route oral.
A short description of data set [25]: Half life in Sprague-Dawley rat at 25 mg/kg, po. The class given is ADME, organism-based. Set-up: dose 25 mg/kg, route oral. To be noted: in vivo.
Data set [26] can be described thus: Apparent oral clearance in Sprague-Dawley rat at 25 mg/kg, po. The class given is ADME, organism-based. Set-up: dose 25 mg/kg, route oral. Particulars: in vivo.
Data set [27] can be described thus: Clearance in Sprague-Dawley rat at 2 mg/kg, iv. Particulars: in vivo. The arrangement: dose 2 mg/kg, route intravenous. It counts as ADME, organism-based.
A short description of data set [28]: Apparent oral clearance in Sprague-Dawley rat at 2 mg/kg, po. It counts as ADME, organism-based. Set-up: dose 2 mg/kg, route oral. To be noted: in vivo.
In data set [29] the test system is Rattus norvegicus. The data set is described as follows: Volume of distribution in Sprague-Dawley rat at 25 mg/kg, po. The class given is ADME, organism-based. The arrangement: dose 25 mg/kg, route oral. To be noted: in vivo.

pIC50: −log10 of the molar value.

What is called Cmax is the peak of the concentration-time curve. What is called Tmax is the time at which the peak concentration occurs. Usually half-life stands for the time needed for the level to fall by half in the phase considered. A higher half-life goes with slow decline. In general, CL/F refers to the apparent clearance, not corrected for the fraction that reaches the circulation. The pIC50 is the IC50 on a negative log10 scale, so that one unit is a factor of ten. Lower therefore signals a high IC50. The term bioavailability denotes dose-corrected exposure relative to a reference, in per cent. A word on the clearance: it is a measure of how efficiently the substance is removed, as volume per time. A higher clearance goes with a high capacity for elimination.

In data set [1], `COc1cc([N+](=O)[O-])ccc1C(=O)NC1N=C(c2ccccc2)c2ccccc2NC1=O` (centres undefined) displayed a peak concentration (Cmax) of 1670 ng/mL. The Tmax in data set [2] is 3 h. This compound also had a half-life in data set [3] of 5.8 h. Also, the CL/F in data set [4] worked out at 18.8 mL/min/kg. This compound registered a Vdss in the data set with Rattus norvegicus [5] of 9.8 L/kg. The Activity result in the data set with HEp-2 was “Not toxic”. Further, the pIC50 was 5.60 in [6]; 5.92 in [7]; 5.89 in data set [8]; 5.74 in [9]; 6.05 in data set [10]; above 6.52 in data set [11].

Turning to `O=C(Nc1ccccc1F)NC1N=C(c2ccccc2)c2ccccc2NC1=O` (centres undefined), in the data set on Rattus norvegicus [12], the Vdss amounted to 7.5 L/kg. The bioavailability in data set [13] worked out at 76%. In addition, the Vd in [14] worked out at 2.5 L/kg. The pIC50 in data set [15] was 5.48; in data set [6], 5.57; in [7] it was 5.60; in data set [8], 5.72; in data set [16], 5.55; in data set [9] it was 5.52. The pIC50 in [10] was 5.66; in data set [11] it was 6.12. Also, in the data set with HEp-2, the Activity entry is “Not toxic”. Also, the Cmax in [17] was 1530 ng/mL; in [18] it was 386 ng/mL. The figures for the Tmax in [19] and in data set [20] were 4.8 min and 2.6 h, respectively. Further, the half-life was 3.7 h in data set [21] and 8.1 h in data set [22].

For `CC(=O)NC1N=C(c2ccccc2)c2ccccc2NC1=O` (centres undefined), the Vdss in the data set with Rattus norvegicus [12] is 4.2 L/kg; in the data set on Rattus norvegicus [29] it was 2.7 L/kg. The compound further yielded a bioavailability in [13] of 77%. The Vd in data set [14] was 2.2 L/kg. Besides, the pIC50 in [15] is 5.07; in data set [6], 5.03; in data set [7], 4.75; in data set [8] it was 4.75; in data set [9] it was 5.15; in data set [10], 5.14. The compound further showed a pIC50 in [11] of 5.44. Further, the Activity entry in the data set with HEp-2 is “Not toxic”. The Cmax worked out at 7930 ng/mL in [23], 2400 ng/mL in data set [17] and 616 ng/mL in [18]. The figures for the Tmax in data set [24], in data set [19] and in data set [20] were 1.5 h, 4.8 min and 2.6 h, respectively. The results for the half-life in data set [25], in data set [21] and in data set [22] were 4.4 h, 5 h and 5.9 h, respectively. Moreover, the apparent clearance CL/F was found to be 7.3 mL/min/kg in data set [26] and 4.9 mL/min/kg in data set [28]. This compound came in with a clearance in [27] of 5.3 mL/min/kg.
